# Key:
# [1] = system: human umbilical vein endothelial cell (HUVEC); assay: HUVEC proliferation assay; assay type: cell-based; settings: read-out: IC50 HUVECs proliferation
# MRC5 = MRC5 proliferation assay; assay type: cell-based; settings: Homo sapiens, MRC5, read-out: IC50 MRC5 proliferation
# [2] = Pharmacokinetic studies in Sprague Dawley rats; assay type: in vivo; settings: rat, plasma
# VEGFR2 kinase = settings: read-out: IC50 VEGFR2 kinase (reported); cited from earlier work
# [3] = molecular target: T1, bone morphogenic protein receptor type 2 (BMPR2) (Homo sapiens, UniProt Q13873); assay: KdELECT assay, inhibitor binding constant for BMPR2
# T1 sequence (Q13873 27-1038): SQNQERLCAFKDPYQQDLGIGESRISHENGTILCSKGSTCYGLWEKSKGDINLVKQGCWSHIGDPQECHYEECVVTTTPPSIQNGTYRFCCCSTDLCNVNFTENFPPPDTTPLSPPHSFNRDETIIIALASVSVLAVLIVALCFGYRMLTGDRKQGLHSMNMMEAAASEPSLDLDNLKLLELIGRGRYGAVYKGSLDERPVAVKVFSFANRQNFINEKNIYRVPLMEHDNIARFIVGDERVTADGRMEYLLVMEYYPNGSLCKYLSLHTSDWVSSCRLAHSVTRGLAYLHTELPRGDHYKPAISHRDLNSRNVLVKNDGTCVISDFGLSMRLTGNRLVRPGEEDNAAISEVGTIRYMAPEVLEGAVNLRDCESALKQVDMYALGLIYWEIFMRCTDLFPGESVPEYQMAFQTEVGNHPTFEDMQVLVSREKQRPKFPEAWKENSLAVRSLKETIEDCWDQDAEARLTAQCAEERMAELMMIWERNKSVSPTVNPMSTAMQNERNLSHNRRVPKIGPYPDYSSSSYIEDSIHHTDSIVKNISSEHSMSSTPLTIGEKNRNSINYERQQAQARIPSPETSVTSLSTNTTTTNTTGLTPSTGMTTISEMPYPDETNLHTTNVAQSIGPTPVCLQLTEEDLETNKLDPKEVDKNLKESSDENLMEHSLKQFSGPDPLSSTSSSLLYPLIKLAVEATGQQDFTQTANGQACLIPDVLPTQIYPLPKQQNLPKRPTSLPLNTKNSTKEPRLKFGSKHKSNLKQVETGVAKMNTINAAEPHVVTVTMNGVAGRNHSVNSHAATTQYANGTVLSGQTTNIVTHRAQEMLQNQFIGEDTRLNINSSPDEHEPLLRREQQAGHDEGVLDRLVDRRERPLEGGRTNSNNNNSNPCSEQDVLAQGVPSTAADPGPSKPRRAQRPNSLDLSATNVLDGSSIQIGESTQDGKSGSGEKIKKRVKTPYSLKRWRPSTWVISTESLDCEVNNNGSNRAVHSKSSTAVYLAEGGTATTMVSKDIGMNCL
# Male SD rats = assay: Drug plus three weeks hypoxia; assay type: in vivo, rat; settings: for Right ventricular systolic pressure (RVSP): 17.8 µg/h Alzet osmotic pump for 14 of 21 days of hypoxia; for RVH compared to the normal control group: 28 days post-hypoxia; for Induction of severe PAH: drug plus hypoxia, rats
# In short: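 Male SD rats got test compound 20 mg/kg SC once or 17.8 μg/h by osmotic minipump, then 3 weeks at FiO2 10% and 14 or 28 days normoxia; untreated normoxic rats as controls. Under isoflurane, RV pressure by sternotomy catheter; RV free wall, IVS, LV weighed. Lungs perfused with 10% formalin, H&E 8 μm sections, lumen/media area ratio, ≥20 arterioles/section. RV Picro-Sirius red staining.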
# VEGFR2 = VEGFR2 (Homo sapiens, UniProt P35968); assay: KINOMEscan Profiling against 468 human kinases: VEGFR2; assay type: binding; settings: 10,000 nM
# Sequence of VEGFR2 (P35968 20-1356): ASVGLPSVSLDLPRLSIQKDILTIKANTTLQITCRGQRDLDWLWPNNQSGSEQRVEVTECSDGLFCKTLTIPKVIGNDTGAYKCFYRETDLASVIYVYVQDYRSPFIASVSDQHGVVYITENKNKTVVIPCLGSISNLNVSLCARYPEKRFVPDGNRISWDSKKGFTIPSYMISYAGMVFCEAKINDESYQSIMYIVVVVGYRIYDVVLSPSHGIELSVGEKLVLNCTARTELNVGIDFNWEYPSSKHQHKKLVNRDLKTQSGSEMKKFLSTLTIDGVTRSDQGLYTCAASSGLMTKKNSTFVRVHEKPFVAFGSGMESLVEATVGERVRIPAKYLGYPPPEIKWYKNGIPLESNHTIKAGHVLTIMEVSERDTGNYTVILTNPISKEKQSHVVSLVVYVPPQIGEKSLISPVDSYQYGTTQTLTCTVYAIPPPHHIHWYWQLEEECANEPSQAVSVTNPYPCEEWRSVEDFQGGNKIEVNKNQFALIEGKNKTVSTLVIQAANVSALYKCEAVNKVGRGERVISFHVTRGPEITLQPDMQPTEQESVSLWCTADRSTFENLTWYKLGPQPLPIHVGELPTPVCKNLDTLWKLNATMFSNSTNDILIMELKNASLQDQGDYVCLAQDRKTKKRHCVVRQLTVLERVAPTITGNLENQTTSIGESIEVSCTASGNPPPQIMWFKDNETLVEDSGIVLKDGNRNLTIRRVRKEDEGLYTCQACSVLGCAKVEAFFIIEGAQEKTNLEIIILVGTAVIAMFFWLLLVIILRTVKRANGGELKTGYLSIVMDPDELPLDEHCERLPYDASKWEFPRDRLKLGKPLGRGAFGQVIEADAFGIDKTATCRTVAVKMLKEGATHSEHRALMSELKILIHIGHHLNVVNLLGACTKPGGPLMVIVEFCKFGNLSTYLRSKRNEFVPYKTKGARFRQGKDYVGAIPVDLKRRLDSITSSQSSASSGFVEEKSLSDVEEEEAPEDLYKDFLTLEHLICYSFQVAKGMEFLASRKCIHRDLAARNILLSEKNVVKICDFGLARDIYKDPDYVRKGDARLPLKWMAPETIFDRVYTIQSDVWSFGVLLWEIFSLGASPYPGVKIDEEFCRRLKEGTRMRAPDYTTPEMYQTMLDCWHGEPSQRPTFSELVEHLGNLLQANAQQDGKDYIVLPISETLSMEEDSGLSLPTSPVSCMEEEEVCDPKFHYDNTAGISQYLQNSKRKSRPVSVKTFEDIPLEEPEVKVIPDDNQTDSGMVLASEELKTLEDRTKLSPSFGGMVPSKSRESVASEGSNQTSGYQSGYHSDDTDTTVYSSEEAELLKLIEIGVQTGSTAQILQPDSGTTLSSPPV
# [4] = other: via an Alzet pump, 12 mg/kg
smiles,measurement,setting,value
"COc1cc2nccc(Oc3ccc(NC(=O)C4(C(=O)Nc5ccc(F)cc5)CC4)cc3)c2cc1OC [Cabozantinib, cabozantinib]",IC50,[1],4.9 nM
same,IC50,MRC5,549 nM
same,AUC(0-t),[2]; [4],16800 ng·h/mL
same,Cmax,[2]; [4],238 ± 83 ng/mL
same,half-life,[2]; [4],43 ± 8 h
same,AUC(0-t),"[2]; sc, 20 mg/kg",27500 ng·h/mL
same,Cmax,"[2]; sc, 20 mg/kg",1620 ± 103 ng/mL
same,half-life,"[2]; sc, 20 mg/kg",25.7 ± 10.8 h
same,IC50,VEGFR2 kinase,0.035 nM
same,Kd,[3],> 10000 nM
same,Right ventricular systolic pressure (RVSP),"Male SD rats; 14 days after removal from hypoxia, mean ± SEM",40.0 ± 3.1 mmHg
same,Right ventricular systolic pressure (RVSP),"Male SD rats; 28 days after removal from hypoxia, mean ± SEM",27.9 ± 1.9 mmHg
same,RVH by Fulton's Index (RV/(LV + IVS)),"Male SD rats; 14 days post-hypoxia, Cabo = SC + Alzet groups, mean ± SEM",0.36 ± 0.02
same,RVH compared to the normal control group,Male SD rats,no significant difference
same,Induction of severe PAH,Male SD rats,did not induce severe PAH
Cc1cc(C)c(/C=C2\C(=O)Nc3ccccc32)[nH]1 [SU5416],Activity against VEGFR2 in kinome screen,VEGFR2,potent
same,IC50,[1],330 nM
same,IC50,MRC5,11700 nM
same,AUC(0-t),"[2]; sc, 20 mg/kg",12.6 ± 2 ng·h/mL
same,Cmax,"[2]; sc, 20 mg/kg",4.97 ± 2.3 ng/mL
same,half-life,"[2]; sc, 20 mg/kg",5 ± 4.7 h
same,RVH compared to the normal control group,Male SD rats,significantly increased
same,"RV fibrosis (Picro-Sirius red, qualitative)","Male SD rats; days 14 and 28 after removal from hypoxia, SU5416H vs CaboH groups",increase in RV fibrosis
same,Induction of severe PAH,Male SD rats,induced severe PAH

# Source: paper PMC8202272 (Pulmonary Circulation, 2021)
